According to ChEMBL document CHEMBL4177580, “New 5-HT1A, 5HT2A and 5HT2C receptor ligands containing a picolinic nucleus: Synthesis, in vitro and in vivo pharmacological evaluation” (Bioorg Med Chem, 2017):
Active and inactive are the calls of the source.

Experiments:
Mus musculus [1] = experiment: Toxicity in Swiss albino mouse assessed as reduction in spontaneous locomotor activity at 7.5 mg/kg, ip dosed 60 mins before test; type: organism-based; settings: in vivo, 1 h
Procedure, shortened: (§1)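 Spontaneous locomotion: mice dosed i.p. 60 min before being placed individually in an actometer for 30 min. Distance travelled read at 6 and 30 min. Cages cleaned with 70% ethanol between animals. One-way ANOVA with Dunnett's; mean ± SEM of one experiment.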

Rattus norvegicus [2] = experiment: In-vivo 5-HT1A receptor agonist activity in Wistar rat assessed as induction of lower lip retraction by measuring lower lip retraction score at 1 mg/kg, ip dosed 15 mins before test co-treated with 0.3 mg/kg, ip WAY100635
[3] = target: T1, 5-hydroxytryptamine receptor 2C (Rattus norvegicus, UniProt P08909); experiment: Displacement of [3H]mesulergine from serotonin 5-HT2C receptor in Sprague-Dawley rat brain cortex homogenates incubated for 15 mins by liquid scintillation spectrometry
T1 sequence (P08909 whole entry): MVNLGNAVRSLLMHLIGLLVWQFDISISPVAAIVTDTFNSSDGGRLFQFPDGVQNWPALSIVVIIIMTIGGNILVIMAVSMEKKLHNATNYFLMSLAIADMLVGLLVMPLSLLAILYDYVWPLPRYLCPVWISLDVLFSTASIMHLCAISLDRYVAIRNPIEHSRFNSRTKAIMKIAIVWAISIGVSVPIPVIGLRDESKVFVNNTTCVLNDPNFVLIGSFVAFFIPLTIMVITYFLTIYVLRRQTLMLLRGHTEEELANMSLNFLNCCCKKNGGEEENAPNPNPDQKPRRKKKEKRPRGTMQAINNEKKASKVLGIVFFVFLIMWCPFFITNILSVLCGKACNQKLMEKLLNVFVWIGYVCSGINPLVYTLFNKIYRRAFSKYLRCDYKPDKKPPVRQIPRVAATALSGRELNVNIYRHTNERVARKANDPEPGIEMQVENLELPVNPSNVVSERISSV

Rattus norvegicus [4] = experiment: In-vivo 5-HT1A receptor antagonist activity in Wistar rat assessed as reduction in 8-OH-DPAT-stimulated induction of lower lip retraction by measuring lower lip retraction score at 30 mg/kg, ip dosed 15 mins before test (reference value: 2.875 +/- 0.08183)
Mus musculus [5] = experiment: Induction of hypothermia in normothermic Swiss albino mouse assessed as reduction in body temperature at 30 mg/kg, ip measured after 120 mins post dose; type: functional, organism-based
Procedure, shortened: (§2)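 Normothermic male Swiss mice; rectal thermistor readings over 180 min. Baseline is the mean of readings 60 and 30 min before dosing; readings at 30, 60, 90, 120 min post-injection; Δt = tf − ti. Test compounds i.p. (DMSO/methylcellulose); 8-OH-DPAT (5 mg/kg) and WAY 100635 (0.1 mg/kg) s.c. in water. Two-way ANOVA, Bonferroni.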

Rattus norvegicus [6] = experiment: In-vivo 5-HT1A receptor agonist activity in Wistar rat assessed as induction of lower lip retraction by measuring lower lip retraction score at 30 mg/kg, ip dosed 15 mins before test (reference value: 0.0 +/- 0.0)
Mus musculus [7] = experiment: Anxiolytic-like activity in Swiss albino mouse assessed as increase in time spent in open arms at 3.75 to 15 mg/kg measured for 5 mins test period by elevated plus maze test; type: functional, organism-based
Mus musculus [8] = experiment: Toxicity in Swiss albino mouse assessed as effect on motor coordination at 3.75 to 15 mg/kg, ip dosed 60 mins before test by Chimney test; type: organism-based; settings: in vivo, 1 h
Procedure, shortened: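 Chimney test in male Swiss mice after i.p. dosing 60 min earlier: impairment defined as failure to climb backwards up a tube (3 cm inner diameter, 25 cm long) within 60 s. Animals pre-trained once daily for 3 days. One-way ANOVA with Dunnett's.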

Mus musculus [9] = experiment: Inhibition of 8-OH-DPAT-induced hypothermia in Swiss albino mouse at 30 mg/kg, ip measured after 120 mins post dose co-treated with 8-OH-DPAT; type: functional, organism-based; procedure, shortened: as §2
Mus musculus [10] = experiment: Toxicity in Swiss albino mouse assessed as reduction in spontaneous locomotor activity at 15 mg/kg, ip dosed 60 mins before test; type: organism-based; settings: in vivo, 1 h; procedure, shortened: as §1
[11] = target: 5-hydroxytryptamine receptor 2A (Rattus norvegicus, UniProt P14842); experiment: Displacement of [3H]ketanserin from serotonin 5-HT2A receptor in Sprague-Dawley rat brain cortex homogenates incubated for 15 mins by liquid scintillation spectrometry
Chain of 5-hydroxytryptamine receptor 2A (P14842 whole entry): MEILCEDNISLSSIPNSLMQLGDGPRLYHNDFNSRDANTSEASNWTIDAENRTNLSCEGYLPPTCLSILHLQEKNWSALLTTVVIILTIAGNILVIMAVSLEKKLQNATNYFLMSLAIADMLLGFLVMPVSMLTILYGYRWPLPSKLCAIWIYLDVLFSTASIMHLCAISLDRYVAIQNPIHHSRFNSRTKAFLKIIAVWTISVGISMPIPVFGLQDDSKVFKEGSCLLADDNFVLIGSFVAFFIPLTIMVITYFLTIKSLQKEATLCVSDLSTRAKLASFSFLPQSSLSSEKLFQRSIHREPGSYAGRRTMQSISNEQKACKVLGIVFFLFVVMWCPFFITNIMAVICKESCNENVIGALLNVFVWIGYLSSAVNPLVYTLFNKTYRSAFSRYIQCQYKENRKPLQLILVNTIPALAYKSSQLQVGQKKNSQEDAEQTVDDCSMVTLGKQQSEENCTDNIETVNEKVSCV

[12] = target: T2, 5-hydroxytryptamine receptor 1A (Rattus norvegicus, UniProt P19327); experiment: Displacement of [3H]-8-OH-DPAT from serotonin 5-HT1A receptor in Sprague-Dawley rat brain cortex homogenates incubated for 30 mins by liquid scintillation spectrometry
T2 sequence (P19327 whole entry): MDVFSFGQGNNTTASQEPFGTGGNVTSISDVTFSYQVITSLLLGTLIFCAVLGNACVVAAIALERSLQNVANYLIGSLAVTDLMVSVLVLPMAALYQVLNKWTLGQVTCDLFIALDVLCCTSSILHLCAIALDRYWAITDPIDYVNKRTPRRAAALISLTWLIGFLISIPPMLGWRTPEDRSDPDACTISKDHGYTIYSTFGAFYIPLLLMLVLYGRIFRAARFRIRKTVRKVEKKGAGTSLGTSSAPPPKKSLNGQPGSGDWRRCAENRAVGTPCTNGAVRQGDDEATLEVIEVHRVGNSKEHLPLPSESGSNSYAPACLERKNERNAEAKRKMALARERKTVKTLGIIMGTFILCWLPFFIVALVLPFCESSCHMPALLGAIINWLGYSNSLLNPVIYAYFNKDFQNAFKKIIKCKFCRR

Mus musculus [13] = experiment: Antidepressant-like activity in Swiss albino mouse assessed as reduction in immobility time at 15 mg/kg, ip dosed 1 hr before test by forced swimming test; type: functional, organism-based
Procedure, shortened: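 Male Swiss albino mice (18-24 g). The reference drug was diluted in saline and given ip (10 ml/kg) 1 h before testing. Each mouse swam for 6 min in a cylinder (25 cm high, 10 cm diameter) holding 10 cm of water at 23-25°C. Immobility was timed over the last 4 min. Data are mean ± SEM, analysed by one-way ANOVA with Dunnett's test.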

Mus musculus [14] = experiment: Antidepressant-like activity in Swiss albino mouse assessed as reduction in immobility time at 7.5 mg/kg, ip dosed 1 hr before test by forced swimming test; type: functional, organism-based
Procedure, shortened: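 Male Swiss albino mice (18–24 g), compound i.p. in 0.1% DMSO/0.5% methylcellulose 1 h pre-test. Porsolt swim: cylinder 25 cm high, 10 cm diameter, 10 cm water at 23–25°C, 6 min session; immobility scored over last 4 min. Blind observer; one-way ANOVA with Dunnett's; mean ± SEM.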

Mus musculus [15] = experiment: Inhibition of 8-OH-DPAT-induced hypothermia in Swiss albino mouse at 0.1 mg/kg, ip measured after 120 mins post dose co-treated with 8-OH-DPAT; type: functional, organism-based
Rattus norvegicus [16] = experiment: In-vivo 5-HT1A receptor antagonist activity in Wistar rat assessed as reduction in 8-OH-DPAT-stimulated induction of lower lip retraction by measuring lower lip retraction score at 0.3 mg/kg, ip dosed 15 mins before test (reference value: 2.875 +/- 0.08183)
Rattus norvegicus [17] = experiment: In-vivo 5-HT1A receptor agonist activity in Wistar rat assessed as induction of lower lip retraction by measuring lower lip retraction score at 0.3 mg/kg, ip dosed 15 mins before test (reference value: 0.0 +/- 0.0)

SMILES | Activity (Mus musculus [1]) | Activity (Rattus norvegicus [2]) | Ki [3] [µM] | Activity_index (Rattus norvegicus [4]) | Activity (Mus musculus [5]) | Activity_index (Rattus norvegicus [6]) | Activity (Mus musculus [7]) | Activity (Mus musculus [8]) | inhibition (Mus musculus [9]) | Activity (Mus musculus [10]) | Ki [11] [µM] | Ki [12] [nM] | Activity (Mus musculus [13]) | Activity (Mus musculus [14]) | inhibition (Mus musculus [15]) | Activity_index (Rattus norvegicus [16]) | Activity_index (Rattus norvegicus [17])
O=C(NCCN1CCN(c2ncccn2)CC1)c1ccccn1 | Non-Toxic | inactive | > 10 | 2 | inactive | 2.714 | Active | Non-Toxic | Active | Non-Toxic | > 10 | 0.046 | Active | Active |  |  | 
COc1ccccc1N1CCN(CCN(C(=O)C2CCCCC2)c2ccccn2)CC1 [WAY-100,635] |  |  |  |  |  |  |  |  |  |  |  |  |  |  | Active | 1.667 | 0
